The source made the active and inactive calls. The calls are words filed in the database; no cut-off is given here.
Tests used:
[1] = molecular target: T1, Sortase A (Staphylococcus aureus) (UniProt Q9S446); assay: Inhibition of recombinant Staphylococcus aureus wild type truncated C-terminal His6 tagged Srt A at 200 uM using Abz-Leu-Pro-Glu-Thr-Gly-Lys(Dnp)-NH2 as substrate preincubated for 15 mins followed by substrate addition measured after 60 mins by FRET assay relative to control
T1 sequence (whole entry): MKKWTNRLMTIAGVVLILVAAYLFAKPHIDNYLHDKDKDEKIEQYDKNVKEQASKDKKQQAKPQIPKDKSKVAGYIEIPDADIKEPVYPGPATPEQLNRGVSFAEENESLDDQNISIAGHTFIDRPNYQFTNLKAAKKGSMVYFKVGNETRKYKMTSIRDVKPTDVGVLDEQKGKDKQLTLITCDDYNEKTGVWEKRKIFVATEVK
How it was run: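 FRET read-out: cleavage of the internally quenched substrate relieves Dnp quenching of the Abz fluorophore, and the resulting fluorescence reports SrtA activity. Compound at 200 µM, 15 min preincubation with enzyme. Inhibition reported as mean ± SD, n = 3.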

[2] = molecular target: T1, Sortase A (Staphylococcus aureus); assay: Binding affinity to Staphylococcus aureus SrtA by ligand based 1D CPMG relaxation dispersion NMR analysis
How it was run: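 Ligand-observed 1D NMR: spectrum of ligand alone, then ligand with SrtA, acquired after a delay acting as a T2 filter. Binding is scored as a drop in ligand signal intensity.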

Sortase A [3] = molecular target: T2, Sortase A (Staphylococcus aureus, UniProt Q9S446); assay: Inhibition of recombinant Staphylococcus aureus wild type truncated C-terminal His6 tagged Srt A using Abz-Leu-Pro-Glu-Thr-Gly-Lys(Dnp)-NH2 as substrate preincubated for 15 mins followed by substrate addition measured after 60 mins by FRET assay
T2 sequence (Q9S446 whole entry): T1 sequence (whole entry)

Staphylococcus aureus [4] = assay: Growth inhibition of Staphylococcus aureus CCUG 15915 measured after 18 to 24 hrs by broth microdilution assay; assay type: organism-based
Staphylococcus aureus [5] = assay: Growth inhibition of Staphylococcus aureus CCUG 17621 measured after 18 to 24 hrs by broth microdilution assay; assay type: organism-based
Escherichia coli = assay: Growth inhibition of Escherichia coli CCUG 17620 measured after 18 to 24 hrs by broth microdilution assay; assay type: organism-based; conditions: in vitro
Sortase A [6] = molecular target: T2, Sortase A; assay: (§1) Inhibition of recombinant Staphylococcus aureus wild type truncated C-terminal His6 tagged Srt A using Abz-Leu-Pro-Glu-Thr-Gly-Lys(Dnp)-NH2 as substrate preincubated for 30 mins followed by substrate addition measured after 60 mins by FRET assay in presence of 0.5 mM reducing agent, DTT
[7] = molecular target: T1, Sortase A (Staphylococcus aureus); assay: as §1
[8] = molecular target: T1, Sortase A (Staphylococcus aureus); assay: Covalent ligand binding to recombinant Staphylococcus aureus wild type truncated C-terminal His6 tagged SrtA assessed as enzyme modifications by measuring aminothiadiazolyl-thio (+130.96119 Da, +C2HN3S2) and nitrobenzyl-thio (+167.00410, +C7H5NO2S) fragments at 200 uM by LCMS analysis
[9] = molecular target: T1, Sortase A (Staphylococcus aureus); assay: Inhibition of recombinant Staphylococcus aureus wild type truncated C-terminal His6 tagged Srt A at 200 uM using Abz-Leu-Pro-Glu-Thr-Gly-Lys(Dnp)-NH2 as substrate preincubated for 6.3 hrs followed by substrate addition measured after 60 mins by FRET assay relative to control
[10] = molecular target: T1, Sortase A (Staphylococcus aureus); assay: Reversible ligand binding to Staphylococcus aureus SrtA using (Abz-Leu-Pro-Glu-Thr-Gly-Lys(Dnp)-NH2 as substrate by NMR competitive displacement analysis
How it was run: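 Ligand-observed CPMG NMR uses a delay acting as a T2 filter. Spectra are taken of the ligand alone, then after SrtA is added, then after a known binder is added to compete for the site. Recovery of the ligand signal marks reversible, competitive binding.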

[11] = molecular target: T1, Sortase A (Staphylococcus aureus); assay: Binding affinity to Staphylococcus aureus 15N-labeled SrtA by protein based 2D SOFAST-HMQC NMR analysis
[12] = molecular target: T1, Sortase A (Staphylococcus aureus); assay: Inhibition of recombinant Staphylococcus aureus wild type truncated C-terminal His6 tagged Srt A at 167 uM using Abz-Leu-Pro-Glu-Thr-Gly-Lys(Dnp)-NH2 as substrate preincubated for 15 mins followed by substrate addition measured after 60 mins by FRET assay relative to control
How it was run: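 FRET activity assay with an internally quenched substrate. Cleavage by SrtA separates the Abz donor from the Dnp quencher, and the increase in fluorescence is read. Compound at 167 µM with 15 min incubation. Percent inhibition is given as mean ± SD, n = 2.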

[13] = molecular target: T1, Sortase A (Staphylococcus aureus); assay: Irreversible ligand binding to Staphylococcus aureus SrtA using (Abz-Leu-Pro-Glu-Thr-Gly-Lys(Dnp)-NH2 as substrate by competitive binding based 1D CPMG relaxation dispersion NMR analysis
How it was run: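 Ligand-observed CPMG competition: the ligand–SrtA sample is challenged with a known binder for the same site. Signal recovery indicates displacement and reversible binding; no recovery indicates irreversible binding.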

Sortase A [14] = molecular target: T2, Sortase A; assay: Inhibition of recombinant Staphylococcus aureus wild type truncated C-terminal His6 tagged Srt A using Abz-Leu-Pro-Glu-Thr-Gly-Lys(Dnp)-NH2 as substrate preincubated for 30 mins followed by substrate addition measured after 60 mins by FRET assay
[15] = molecular target: T1, Sortase A (Staphylococcus aureus); assay: Covalent ligand binding to recombinant Staphylococcus aureus wild type truncated C-terminal His6 tagged SrtA assessed as enzyme modifications by measuring nicotinamido-thiadiazolyl thio (+235.98265 Da, +C8H4N4OS2) and nitrobenzyl-thio (+167.00410, +C7H5NO2S) fragments at 200 uM by LCMS analysis

| Structure (SMILES) | inhibition [1] [%] | Activity [2] | IC50 (Sortase A [3]) [µM] | other results |
| --- | --- | --- | --- | --- |
| O=C(Nc1nnc(SCc2cccc([N+](=O)[O-])c2)s1)c1ccco1 | 6 |  |  |  |
| O=[N+]([O-])c1cccc(CSc2nnc(Nc3cccnc3)s2)c1 | 37 |  |  |  |
| CC(=O)Nc1nnc(SCc2ccc([N+](=O)[O-])cc2)s1 | 94 | Active | 127 |  |
| O=[N+]([O-])c1ccc(CSc2nnc(N3CCNCC3)s2)cc1 | 80 | Active | 71 |  |
| CC(=O)Nc1nnc(SCc2cccc([N+](=O)[O-])c2)s1 | 18 |  |  | MIC (Staphylococcus aureus [4]): > 256 µg/mL; MIC (Staphylococcus aureus [5]): > 256 µg/mL; MIC (Escherichia coli): > 256 µg/mL |
| O=c1c(O)c(-c2ccc(O)cc2O)oc2cc(O)cc(O)c12 [MORIN] |  |  |  | IC50 (Sortase A [6]): 19 µM |
| O=C(Nc1nnc(SCc2ccc([N+](=O)[O-])cc2)s1)c1ccncc1 | 99 | inactive | 42 |  |
| CCSc1c(S)cnn(-c2ccccc2)c1=O |  |  | 3 |  |
| Nc1nnc(SCc2ccc([N+](=O)[O-])cc2)s1 | 101 | Active | 26 | MIC (Staphylococcus aureus [4]): > 256 µg/mL; inhibition [7]: inactive; Activity [8]: Active; MIC (Staphylococcus aureus [5]): > 256 µg/mL; MIC (Escherichia coli): > 256 µg/mL |
| O=C(Nc1nnc(SCc2cccc([N+](=O)[O-])c2)s1)c1cccnc1 | 13 |  |  |  |
| O=[N+]([O-])c1cccc(CSc2nnc(N3CCNCC3)s2)c1 | 27 | inactive |  | MIC (Staphylococcus aureus [4]): > 256 µg/mL; MIC (Staphylococcus aureus [5]): > 256 µg/mL; inhibition [9]: 38%; MIC (Escherichia coli): > 256 µg/mL |
| Nc1nnc(SCc2ccc3ccccc3c2)s1 | 13 |  |  |  |
| O=[N+]([O-])c1cccc(CSc2nnc(N3CCOCC3)s2)c1 | 29 | Active |  | MIC (Staphylococcus aureus [4]): > 256 µg/mL; MIC (Staphylococcus aureus [5]): > 256 µg/mL; MIC (Escherichia coli): > 256 µg/mL |
| Nc1nnc(SCc2cccc([N+](=O)[O-])c2)s1 | 11 | Active | 521 | MIC (Staphylococcus aureus [4]): > 256 µg/mL; MIC (Staphylococcus aureus [5]): > 256 µg/mL; MIC (Escherichia coli): > 256 µg/mL |
| O=C(Nc1nnc(SCc2cccc([N+](=O)[O-])c2)s1)c1ccncc1 | 8 | Active |  | MIC (Staphylococcus aureus [4]): > 256 µg/mL; MIC (Staphylococcus aureus [5]): > 256 µg/mL; MIC (Escherichia coli): > 256 µg/mL |
| Nc1nnc(Sc2ccc([N+](=O)[O-])c3nonc23)s1 |  | Active | 6 to 6.2 | Activity [10]: Active; inhibition [7]: inactive; Activity [11]: Active; inhibition [12]: 101% |
| CC(C)n1c(S)nc2c1c(=O)n(C)c(=O)n2C |  |  | 50 | Activity [13]: Active |
| Nc1nnc(SCc2ccccc2)s1 | 0 | inactive |  |  |
| Nc1nnc(Sc2ccc([N+](=O)[O-])cc2)s1 | 35 | inactive |  | IC50 (Sortase A [14]): Not Active |
| O=[N+]([O-])c1cccc(CSc2nnc(Br)s2)c1 | 19 |  |  |  |
| N#Cc1ccc(CSc2nnc(N)s2)cc1 | 2 | inactive |  |  |
| Nc1nnc(SCCc2cccc([N+](=O)[O-])c2)s1 | 13 | inactive |  |  |
| Nc1nnc(Sc2ccccc2)s1 | 25 | inactive |  |  |
| Nc1nnc(SCc2ccc(F)cc2)s1 | 5 | inactive |  |  |
| FC(F)(F)c1ccnc(Sc2nc[nH]n2)n1 |  |  | 19 |  |
| O=C(Nc1nnc(SCc2ccc([N+](=O)[O-])cc2)s1)c1cccnc1 | 100 | inactive | 3.8 | Activity [15]: Active; inhibition [7]: inactive |
| N#Cc1ccccc1CSc1nnc(N)s1 | 1 | Active | 1740 | MIC (Staphylococcus aureus [4]): > 256 µg/mL; MIC (Staphylococcus aureus [5]): > 256 µg/mL; MIC (Escherichia coli): > 256 µg/mL |
| O=[N+]([O-])c1ccc(CSc2nnc(N3CCOCC3)s2)cc1 | 104 | Active | 9 |  |

Reference: ChEMBL document CHEMBL4396929, “Discovery and development of substituted thiadiazoles as inhibitors of Staphylococcus aureus Sortase A” (Bioorg Med Chem, 2019)
